These results are taken from ChEMBL document CHEMBL4616606, “New compounds for a good old class: Synthesis of two Β-lactam bearing cephalosporins and their evaluation with a multidisciplinary approach” (Bioorg Med Chem, 2020).

One data set deals with Salmonella typhimurium. In words: Antimicrobial activity against Salmonella enterica LT2 ATCC 700720 by CLSI method. The format is functional, Salmonella enterica subsp. enterica serovar Typhimurium. The note with it: for MIC50 / MIC: Salmonella enterica, LT2 ATCC 700720; for MIC: read-out: MIC100.
The subject of another data set is Bacillus subtilis. In words: Antimicrobial activity against Bacillus subtilis by CLSI method. The format is functional. Conditions: for MIC50 / MIC: Bacillus subtilis; for MIC: read-out: MIC100.
Another data set deals with Escherichia coli. In words: Antimicrobial activity against Escherichia coli JM107 by CLSI method. The format is functional. The note with it: for MIC50 / MIC: Escherichia coli, JM107; for MIC: read-out: MIC100.
The test system of a further data set is Staphylococcus aureus. As to the kind of experiment: Antimicrobial activity against Staphylococcus aureus by CLSI method. The format is functional. The note with it: for MIC50 / MIC: Staphylococcus aureus; for MIC: read-out: MIC100.
Data set [1] concerns MRC5. As to the kind of experiment: Cytotoxicity against human MRC5 cells assessed as reduction in cell viability at 0.5 to 25 ug/ml after 24 hrs by MTT assay. The note with it: mrc5, 24 h. The format is cell-based. In short, it runs like this: (§1)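 MTT colorimetric viability test; human embryonic lung MRC5 cells or human lung cancer Calu-1 cells exposed 24 h to compound over 0.5–50 µg/ml; DMSO vehicle up to 0.4% v/v. Two or three independent experiments, each in triplicate, reported as mean ± SD.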

Data set [2] relates to MRC5. As to the kind of experiment: Cytotoxicity against human MRC5 cells assessed as reduction in cell viability at 25 ug/ml after 24 hrs by MTT assay. Conditions: mrc5, 24 h. The format is cell-based. In outline: as §1
A general note: Tetrazolium dyes change colour on reduction, which living cells bring about.

The subject of the next data set is Calu-1. In words: Cytotoxicity against human Calu1 cells assessed as reduction in cell viability at 50 ug/ml after 24 hrs by MTT assay. The format is cell-based. The note with it: calu-1, 24 h. In outline: as §1

By MIC50 is commonly meant an inhibitory concentration at the 50% level, which refers to growth in some studies and to a panel of isolates in others. A high value points to lower susceptibility.

Regarding `CO/N=C(\C(=O)N[C@@H]1C(=O)N2C(C(=O)O)=C(CSc3nc(=O)c(=O)[nH]n3C)CS[C@H]12)c1csc(N)n1.[Na+]`, the MLD entry in the data set on Salmonella typhimurium is “>=2 ug ml-1”; in the data set on Bacillus subtilis it was “>=1 ug ml-1”; with Escherichia coli, more than 1 µg/mL; with Staphylococcus aureus, more than 7 µg/mL. Besides, the MIC50 against Salmonella typhimurium was less than 0.25 mg/L; against Bacillus subtilis, less than 0.25 mg/L; against Escherichia coli it was less than 0.25 mg/L; in the data set with Staphylococcus aureus it was 2 to 4 mg/L. For the same compound, the MIC in the data set on Salmonella typhimurium is 0.25 mg/L; in the data set on Bacillus subtilis, 0.75 mg/L; in the data set on Escherichia coli, 0.25 mg/L; in the data set with Staphylococcus aureus it was 5.5 mg/L.
On to `CC(=O)OCC1=C(C(=O)[O-])N2C(=O)[C@@H](NC(=O)CCCCCCCC3C(=O)N(c4ccccc4)C3c3ccccc3)[C@H]2SC1.[Na+]` (mixture of isomers), for which the MLD in the data set on Salmonella typhimurium was more than 256 µg/mL; in the data set with Bacillus subtilis, more than 16 µg/mL; with Escherichia coli, more than 256 µg/mL; in the data set on Staphylococcus aureus, “>=1 ug ml-1”. For the same compound, the MIC50 against Salmonella typhimurium is more than 256 mg/L; with Bacillus subtilis, less than 0.25 mg/L; in the data set on Escherichia coli it was more than 256 mg/L; with Staphylococcus aureus it was less than 0.25 mg/L. The MIC in the data set with Salmonella typhimurium was more than 256 mg/L; in the data set on Bacillus subtilis, 0.75 mg/L; in the data set on Escherichia coli it was more than 256 mg/L; with Staphylococcus aureus, 1 mg/L.
Take `CC(=O)OCC1=C(C(=O)[O-])N2C(=O)[C@@H](NC(=O)CCC3C(=O)N(c4ccc(C)c(C)c4)C3c3ccccc3)[C@H]2SC1.[Na+]` (mixture of isomers): the MLD in the data set on Salmonella typhimurium is more than 256 µg/mL; in the data set on Bacillus subtilis, 64 µg/mL; with Escherichia coli, more than 256 µg/mL; with Staphylococcus aureus, more than 16 µg/mL. The MIC50 was more than 256 mg/L against Salmonella typhimurium, not above 1 mg/L against Bacillus subtilis, more than 256 mg/L in the data set on Escherichia coli and 1 mg/L against Staphylococcus aureus. The MIC in the data set with Salmonella typhimurium is more than 256 mg/L; with Bacillus subtilis it was 2 mg/L; in the data set on Escherichia coli, more than 256 mg/L; with Staphylococcus aureus, 4 to 6 mg/L. Further, the Activity result in the data set with MRC5 [1] is on record as “Non-Toxic”.
On to `CC(=O)OCC1=C(C(=O)[O-])N2C(=O)[C@@H](NC(=O)CC3C(=O)N(c4ccc(C)c(C)c4)C3c3ccccc3)[C@H]2SC1.[Na+]` (mixture of isomers), for which the Activity in the data set with MRC5 [2] was 20%. The MLD in the data set with Salmonella typhimurium is more than 256 µg/mL; in the data set on Bacillus subtilis, “>=3.5 ug ml-1”; in the data set with Escherichia coli, more than 256 µg/mL; with Staphylococcus aureus it was more than 16 µg/mL. Also, the MIC50 with Salmonella typhimurium is more than 256 mg/L; against Bacillus subtilis, less than 0.25 mg/L; with Escherichia coli, more than 256 mg/L; with Staphylococcus aureus it was more than 1 mg/L. Also, the MIC with Salmonella typhimurium was more than 256 mg/L; with Bacillus subtilis, 3.5 mg/L; in the data set with Escherichia coli it was more than 256 mg/L; in the data set on Staphylococcus aureus, 4 to 8 mg/L.
On to `CC(=O)OCC1=C(C(=O)[O-])N2C(=O)[C@@H](NC(=O)CC3C(=O)N(c4ccccc4)C3c3ccccc3)[C@H]2SC1.[Na+]` (mixture of isomers), for which the MLD with Salmonella typhimurium was more than 256 µg/mL; in the data set on Bacillus subtilis, more than 2.5 µg/mL; in the data set with Escherichia coli, more than 256 µg/mL; in the data set on Staphylococcus aureus, more than 3 µg/mL. Also, the MIC50 against Salmonella typhimurium was more than 256 mg/L; in the data set on Bacillus subtilis, less than 0.25 mg/L; against Escherichia coli it was more than 256 mg/L; with Staphylococcus aureus, 0.75 mg/L. In addition, the MIC in the data set on Salmonella typhimurium is more than 256 mg/L; in the data set on Bacillus subtilis, 2.5 mg/L; with Escherichia coli, more than 256 mg/L; with Staphylococcus aureus, 2.5 mg/L.
Consider `COc1ccc(N2C(=O)C(CCCCCCCC(=O)N[C@@H]3C(=O)N4C(C(=O)[O-])=C(COC(C)=O)CS[C@H]34)C2c2ccccc2)cc1.[Na+]` (mixture of isomers), for which the Activity with MRC5 [2] is 20%. The MLD was more than 256 µg/mL with Salmonella typhimurium, “>=2 - 4 ug ml-1” in the data set with Bacillus subtilis, more than 256 µg/mL in the data set on Escherichia coli and 0.25 µg/mL in the data set on Staphylococcus aureus. Further, the MIC50 against Salmonella typhimurium was more than 256 mg/L; with Bacillus subtilis, less than 0.12 mg/L; in the data set with Escherichia coli, more than 256 mg/L; with Staphylococcus aureus it was more than 0.12 mg/L. Also, the MIC in the data set on Salmonella typhimurium was more than 256 mg/L; in the data set on Bacillus subtilis, 0.25 mg/L; in the data set with Escherichia coli, more than 256 mg/L; in the data set with Staphylococcus aureus, less than 0.25 mg/L.
In the case of `COc1ccc(N2C(=O)C(CC(=O)N[C@@H]3C(=O)N4C(C(=O)[O-])=C(COC(C)=O)CS[C@H]34)C2c2ccc(Cl)cc2)cc1.[Na+]` (mixture of isomers), the MLD in the data set with Salmonella typhimurium is more than 256 µg/mL; in the data set on Bacillus subtilis, more than 256 µg/mL; in the data set on Escherichia coli, more than 256 µg/mL; in the data set on Staphylococcus aureus it was more than 32 µg/mL. Besides, the MIC50 was more than 256 mg/L in the data set with Salmonella typhimurium, less than 4 mg/L in the data set on Bacillus subtilis, more than 256 mg/L in the data set with Escherichia coli and 4 to 8 mg/L against Staphylococcus aureus. The MIC in the data set on Salmonella typhimurium is more than 256 mg/L; in the data set with Bacillus subtilis, 32 mg/L; with Escherichia coli it was more than 256 mg/L; in the data set on Staphylococcus aureus, 32 mg/L. In addition, the Activity entry in the data set on MRC5 [1] is “Non-Toxic”.
On to `COc1ccc(N2C(=O)C(CC(=O)N[C@@H]3C(=O)N4C(C(=O)[O-])=C(COC(C)=O)CS[C@H]34)C2c2ccccc2)cc1.[Na+]` (mixture of isomers), for which the MLD is more than 256 µg/mL with Salmonella typhimurium, “>=128 ug ml-1” in the data set with Bacillus subtilis, more than 256 µg/mL in the data set with Escherichia coli and more than 1.5 µg/mL in the data set on Staphylococcus aureus. Moreover, the MIC50 in the data set with Salmonella typhimurium is more than 256 mg/L; against Bacillus subtilis, less than 0.25 mg/L; against Escherichia coli, more than 256 mg/L; against Staphylococcus aureus, less than 0.25 mg/L. Further, the MIC in the data set with Salmonella typhimurium was more than 256 mg/L; with Bacillus subtilis it was 0.75 mg/L; in the data set on Escherichia coli it was more than 256 mg/L; in the data set on Staphylococcus aureus it was 1.5 mg/L. In addition, the Activity entry with MRC5 [1] was “Non-Toxic”.
Take `CC(=O)OCC1=C(C(=O)[O-])N2C(=O)[C@@H](NC(=O)CCCCCC3C(=O)N(c4ccccc4)C3c3ccccc3)[C@H]2SC1.[Na+]` (mixture of isomers): the Activity result was “Toxic” in the data set with Calu-1 and “Non-Toxic” with MRC5 [1]. The MLD was more than 256 µg/mL in the data set with Salmonella typhimurium, more than 32 µg/mL in the data set on Bacillus subtilis, more than 256 µg/mL in the data set with Escherichia coli and more than 4 µg/mL with Staphylococcus aureus. The MIC50 is more than 256 mg/L against Salmonella typhimurium, less than 0.25 mg/L in the data set on Bacillus subtilis, more than 256 mg/L against Escherichia coli and 1.5 to 2 mg/L against Staphylococcus aureus. Also, the MIC was more than 256 mg/L in the data set with Salmonella typhimurium, 0.5 mg/L in the data set with Bacillus subtilis, more than 256 mg/L in the data set on Escherichia coli and 3.5 to 4 mg/L in the data set on Staphylococcus aureus.
On to `CC(=O)OCC1=C(C(=O)[O-])N2C(=O)[C@@H](NC(=O)CCC3C(=O)N(c4ccccc4)C3c3ccccc3)[C@H]2SC1.[Na+]` (mixture of isomers), for which the Activity entry is recorded as “Toxic” in the data set with Calu-1 and “Non-Toxic” with MRC5 [1]. Further, the MLD was more than 256 µg/mL in the data set with Salmonella typhimurium, more than 32 µg/mL with Bacillus subtilis, more than 256 µg/mL with Escherichia coli and “>=3 ug ml-1” with Staphylococcus aureus. The MIC50 in the data set on Salmonella typhimurium was more than 256 mg/L; against Bacillus subtilis, less than 0.25 mg/L; with Escherichia coli it was more than 256 mg/L; in the data set on Staphylococcus aureus it was 0.25 to 0.5 mg/L. Moreover, the MIC in the data set on Salmonella typhimurium is more than 256 mg/L; in the data set with Bacillus subtilis, 1 mg/L; with Escherichia coli, more than 256 mg/L; with Staphylococcus aureus, 2.5 mg/L.
In the case of `COc1ccc(N2C(=O)C(CC(=O)N[C@@H]3C(=O)N4C(C(=O)[O-])=C(COC(C)=O)CS[C@H]34)C2c2ccc([N+](=O)[O-])cc2)cc1.[Na+]` (mixture of isomers), the MLD is more than 256 µg/mL in the data set on Salmonella typhimurium, more than 256 µg/mL in the data set with Bacillus subtilis, more than 256 µg/mL in the data set on Escherichia coli and more than 32 µg/mL in the data set on Staphylococcus aureus. The MIC50 is more than 256 mg/L against Salmonella typhimurium, 8 mg/L against Bacillus subtilis, more than 256 mg/L in the data set with Escherichia coli and 4 to 8 mg/L in the data set with Staphylococcus aureus. Also, the MIC in the data set on Salmonella typhimurium was more than 256 mg/L; with Bacillus subtilis, 32 mg/L; in the data set on Escherichia coli, more than 256 mg/L; in the data set with Staphylococcus aureus, 32 mg/L. For the same compound, in the data set with MRC5 [1], the Activity result is recorded as “Non-Toxic”.
As to `COc1ccc(N2C(=O)C(CCCCCC(=O)N[C@@H]3C(=O)N4C(C(=O)[O-])=C(COC(C)=O)CS[C@H]34)C2c2ccccc2)cc1.[Na+]` (mixture of isomers), the MLD in the data set with Salmonella typhimurium was more than 256 µg/mL; with Bacillus subtilis, “>=0.75 ug ml-1”; with Escherichia coli, more than 256 µg/mL; in the data set with Staphylococcus aureus, “>=1.75 - 2 ug ml-1”. Also, the MIC50 is more than 256 mg/L in the data set on Salmonella typhimurium, less than 0.12 mg/L against Bacillus subtilis, more than 256 mg/L against Escherichia coli and 0.75 mg/L in the data set on Staphylococcus aureus. For the same compound, the MIC in the data set with Salmonella typhimurium was more than 256 mg/L; with Bacillus subtilis it was 0.25 to 0.35 mg/L; with Escherichia coli, more than 256 mg/L; in the data set on Staphylococcus aureus, 1.75 mg/L. Also, the Activity entry with MRC5 [1] was “Non-Toxic”.
